Source: the array DNA melting data of Ke et al. (doi:10.1101/2024.01.08.574731)

Columns and labels:
[1] = folding enthalpy; higher = less favourable; fluorescence melt of hairpins on a sequencing array, two-state fit; conditions: sodium 0.088 M
How it was run: (§1)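 Cy3 fluorescence of library hairpins on a sequenced MiSeq flow cell, with annealed Cy3 and quencher oligos, was imaged in 50 mM Na-HEPES pH 8.0, 25 mM NaCl in 2.5 °C steps up to 60 °C. Signals were normalised to pre-quench Cy3 and to control variants. Melting temperature and folding enthalpy came from bootstrapped two-state fits, inverse-variance combined over four replicates. Fitted temperatures were raised by 9.35 °C to match UV melts.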

[2] = melting temperature; fluorescence melt of hairpins on a sequencing array, two-state fit, raised by 9.35 °C to match UV melts; conditions: sodium 0.088 M
How it was run: as §1

Sequence	folding enthalpy [1]	Tm [2]
GGTCTCGAAAGAGACACC ((((((....)))..)))	-9.21 kcal/mol	48.4 °C
GATCATTGCGATGATC ((((((....))))))	-38.8 kcal/mol	51.8 °C
GATCCCCGAGGGGATC ((((((....))))))	-37.2 kcal/mol	68.5 °C
GCTGGCGCGAAAGCGAGC (((..(((....))))))	-9.37 kcal/mol	55.6 °C
GTTGTAGCGAAAGCTAAC (((..(((....))))))	-23 kcal/mol	48.1 °C
CTCATGAAAATGAG (((((....)))))	-21.3 kcal/mol	44.8 °C
GATCAGCCACCTGATC ((((((....))))))	-33.8 kcal/mol	49.6 °C
GTTCTCGGAAACGGGAAC ((((.((....)).))))	-41.3 kcal/mol	51 °C
GGCGTTCCGAAAGGAGCC (((..(((....))))))	-20.5 kcal/mol	51.7 °C
GGTATCGAAAGATGACC ((((((....))).)))	-22.1 kcal/mol	36.6 °C
GCACCGCGAAAGCAGTGC ((((.((....)).))))	-25.6 kcal/mol	65 °C
GCACGGCGAAAGCAGAGC ((.(.((....)).).))	-20 kcal/mol	53 °C
GTACGCGGAAACGCGTGC (.(((((....))))).)	-15.4 kcal/mol	60.9 °C
GTCCAGCGAAAGCTCGAC (((.(((....))).)))	-20.7 kcal/mol	43.2 °C
GCGTTCGAAAGAATCCGC ((((((....)))..)))	-22 kcal/mol	35.3 °C
GGATGCGAAAGCACATCC ((((((....)))..)))	-19.2 kcal/mol	42.2 °C
GAGGTCCGAAAGGACTC (((.(((....))))))	-11.9 kcal/mol	47.9 °C
GCTTACGGAAACGTAGGC ((.((((....)))).))	-27.2 kcal/mol	50 °C
GACGCCCGAAAGGGGTC (((.(((....))))))	-17.1 kcal/mol	55.6 °C
GATGCGGGAAACCACACC (.((.((....)).)).)	-12.4 kcal/mol	26.7 °C
GCTCTAACGAAAGTTAGC (((..(((....))))))	-13.7 kcal/mol	33.8 °C
GACCCAGGAAACTGGATC ((.((((....)))).))	-17.9 kcal/mol	38.8 °C
GTACTCGGAAACGAGTAC (((((((....)))))))	-37.7 kcal/mol	63 °C

Sequence	folding enthalpy [1]	Tm [2]
GTCTCCGAAAGGAATGAC ((((((....)))..)))	-20.7 kcal/mol	35.2 °C
GCCGATCGAAAGATAGGC (((.(((....))).)))	-41 kcal/mol	61 °C
GATCAGGCGCCTGATC ((((((....))))))	-52.1 kcal/mol	60.8 °C
GCTTGCCGAAAGGCCAGC (((.(((....))).)))	-27.9 kcal/mol	54.1 °C
GTGCCTCGAAAGAGCCAC (((.(((....))).)))	-21 kcal/mol	43.2 °C
GGAGAGCGAAAGCTGTCC (((.(((....))).)))	-32.8 kcal/mol	58.2 °C
GCGGCTGGAAACAGCTGC ((.((((....)))).))	-39.1 kcal/mol	63.6 °C
GCCCTAGGAAACTAGGGC (((((((....)))))))	-31.2 kcal/mol	67.5 °C
GTAACCGAAAGGTTTAC ((((((....))).)))	-14.2 kcal/mol	43 °C
GTTCTCGGAAACGAAAAC (((.(((....))).)))	-20 kcal/mol	29.3 °C
GCCCAGCGAAAGCTAAGC ((..(((....)))..))	-9.29 kcal/mol	27.7 °C
CGCGGAGCTGTCCGCG ((((((....))))))	-20.9 kcal/mol	67.1 °C
GTGTATTCGAAAGAACAC (((..(((....))))))	-19.1 kcal/mol	32.8 °C
GAGGGAGGAAACTTCCTC ((((.((....)).))))	-25.6 kcal/mol	45.6 °C
GATCTGGTACCAGATC ((((((....))))))	-37.8 kcal/mol	56 °C
GGGGAACCGAAAGGTCCC (((..(((....))))))	-17.3 kcal/mol	55.6 °C
GATTGCGAAAGCAGGATC ((((((....)))..)))	-10.9 kcal/mol	30.1 °C
GGATCGGGAAACCGATTC (.(((((....))))).)	-26.6 kcal/mol	50.6 °C
GGCGTACGAAAGTATGCC (((.(((....))).)))	-41.9 kcal/mol	65.5 °C
GACCCCGAAAGGGTGGTC ((((((....)))..)))	-16.5 kcal/mol	49.4 °C
GCACCCGCGAAAGCGTGC (((..(((....))))))	-14.5 kcal/mol	42.6 °C
GGAGAAGGAAACCTCTCC (((((.(....).)))))	-28.6 kcal/mol	37.7 °C
GCCGGTGGAAACGTCGGC ((((..(....)..))))	-42 kcal/mol	52.3 °C

Sequence	folding enthalpy [1]	Tm [2]
GTACCACGAAAGTGCTAC (((.(((....))).)))	-13.7 kcal/mol	33.6 °C
GGCCGACCGAAAGGTGCC (((..(((....))))))	-25.5 kcal/mol	49.5 °C
GGCATCGAAAGATTCGCC ((((((....)))..)))	-25.4 kcal/mol	36.5 °C
GGATGCGGAAACGCGTTC (.(.(((....))).).)	-17.4 kcal/mol	41.5 °C
GACTCAGGAAACTGAGTC (((((((....)))))))	-46 kcal/mol	60.8 °C
GCGCCCGAAAGGGCTCGC ((((((....)))..)))	-13 kcal/mol	52.4 °C
GCAGGCGGAAACACCTGC (((((.(....).)))))	-48.9 kcal/mol	54.1 °C
GATGCCGAAAGGCATATC ((((((....)))..)))	-11 kcal/mol	55.7 °C
GCTTAGCGAAAGCTGTGC ((..(((....)))..))	-16.4 kcal/mol	39.7 °C
GCGCTGCGAAAGCATTGC ((..(((....)))..))	-17.2 kcal/mol	41.1 °C
GGTGGAGGAAACTTCGCC ((.(.((....)).).))	-28.2 kcal/mol	37.7 °C
GGTGGCGGAAACGCCATC (.(((((....))))).)	-16.4 kcal/mol	59.9 °C
GGATTGCGAAAGCACTCC (((.(((....))).)))	-34.9 kcal/mol	49.4 °C
GACTAGCGAAAGCTTGTC (((.(((....))).)))	-31.3 kcal/mol	54.7 °C
GTACGTGGAAACACGTGC (.(((((....))))).)	-28 kcal/mol	54.2 °C
GATCCGTCGTCGGATC ((((((....))))))	-36.3 kcal/mol	60.1 °C
GAGGGGGGAAACTCCCTC (((((.(....).)))))	-34.3 kcal/mol	53.2 °C
GTGTACCCGAAAGGGCAC (((..(((....))))))	-20.6 kcal/mol	48.3 °C
GCCTCCCGAAAGGGCGGC (((.(((....))).)))	-34.4 kcal/mol	61.3 °C
GCGTAGTCGAAAGACCGC (((..(((....))))))	-28.9 kcal/mol	52 °C
GTCCTGCGAAAGCATGAC (((.(((....))).)))	-26 kcal/mol	49.9 °C
GTTCACGGAAACGTAAAC (((.(((....))).)))	-11.4 kcal/mol	34.9 °C
GTATGTGAAAACATAC ((((((....))))))	-36.2 kcal/mol	50.4 °C

Sequence	folding enthalpy [1]	Tm [2]
GCATCGCGAAAGCGTTGC (((.(((....))).)))	-44.2 kcal/mol	58.5 °C
GGGTGAGGAAACTTACCC ((((.((....)).))))	-35.7 kcal/mol	47.7 °C
GTACGACGAAAGTCTAC (((.(((....))))))	-19.7 kcal/mol	37.2 °C
GTGGAGAAATCCAC (((((....)))))	-25.7 kcal/mol	49.3 °C
GCGTATCTACGC ((((....))))	-24.4 kcal/mol	56.9 °C
GATCGGTACCCGATC ((((((...))))))	-39.3 kcal/mol	57.2 °C
GGTATCCGAAAGGAGACC (((.(((....))).)))	-43 kcal/mol	58.5 °C
GTATACGGAAACGTGTAC (((.(((....))).)))	-35.3 kcal/mol	46.3 °C
CGGTTCCGGAAACGGCCG (((..(((....))))))	-21 kcal/mol	43.3 °C
GGTAACCGAAAGGTAACC (((.(((....))).)))	-20.8 kcal/mol	50.8 °C
GGTCCCCCGAAAGGGACC (((..(((....))))))	-29.9 kcal/mol	63.9 °C
GCTCACGAAAGTGACAGC ((((((....)))..)))	-14.8 kcal/mol	43.2 °C
GGGAGACGAAAGTCGCCC (((.(((....))).)))	-33 kcal/mol	66 °C
GGACCTCGAAAGAGCTCC (((.(((....))).)))	-25.5 kcal/mol	37 °C
GATCACGTCGTGATC ((((((...))))))	-40.5 kcal/mol	61.1 °C
GAGAGAGGAAACCCTCTC (((((.(....).)))))	-20.2 kcal/mol	42.5 °C
CGTAGTCGGAAACGAACG (((..(((....))))))	-4.62 kcal/mol	21.6 °C
GGACCCGAAAGGGAGTCC ((((((....)))..)))	-20.9 kcal/mol	49.9 °C
GCCCGGCGAAAGCTCGGC (((..((....))..)))	-16.4 kcal/mol	52.7 °C
GGCTATGGAAACGTAGCC (((((.(....).)))))	-46 kcal/mol	52.6 °C
GATCTCCGAAAGGAATC (((.(((....))))))	-14.4 kcal/mol	33.3 °C
GGTAGAGGAAACTCTGCC ((.((((....)))).))	-34.2 kcal/mol	49.2 °C
